Data published in ChEMBL document CHEMBL4118126, “An orally available, brain-penetrant CAMKK2 inhibitor reduces food intake in rodent model” (Bioorg Med Chem Lett, 2018).
Converted amounts (≈) assume the structure as drawn.

Legend:
[1] = Solubility of the compound in pH 7.4 phosphate buffer saline after 1 hr by chemiluminescence nitrogen detection method; assay type: physicochemical; settings: phosphate buffered saline
Outline: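 Kinetic solubility: 10 mM DMSO stock diluted 1:20 into 10 mM phosphate-buffered saline pH 7.4, equilibrated 1 h at RT, filtered, and filtrate quantified by calibrated flow-injection chemiluminescent nitrogen detection.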

[2] = biological target: Calcium/calmodulin-dependent protein kinase kinase 2 (Mus musculus, UniProt Q8C078); test: Inhibition of CAMKK2 in mouse N39 cells assessed as decrease in AMPKalpha phosphorylation at T172 preincubated for 80 mins followed by […] addition by ELISA; assay type: cell-based
Outline: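 Mouse N39 cells seeded ~1000 cells/well, cultured overnight at 37°C, 5% CO2, then exposed to compound in DMSO for 80 min before ionomycin stimulation ([…] as added). Cells were lysed in extraction buffer for 30 min on ice, then diluted into ice-cold lysis buffer containing protease and phosphatase inhibitors for MSD read-out.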

[3] = biological target: Calcium/calmodulin-dependent protein kinase kinase 2 (Homo sapiens, UniProt Q96RR4); test: Inhibition of full-length human GST-tagged CAMKK2 using 5FAM-AKPKGNKDYHLQTCCGSLAYRRR-amide as substrate preincubated for 30 mins followed by substrate addition measured after 120 mins by fluorescence polarization assay
Insulin receptor = Insulin receptor (Homo sapiens, UniProt P06213); test: Inhibition of INSR (unknown origin); settings: read-out: pIC50 (converted)
[4] = biological target: Mitogen-activated protein kinase 8 (Homo sapiens, UniProt P45983); test: Inhibition of JNK1 (unknown origin)
[5] = biological target: T1, Inhibitor of nuclear factor kappa-B kinase subunit alpha (Homo sapiens, UniProt O15111); test: Inhibition of IKK1 (unknown origin)
T1 sequence (O15111 whole entry): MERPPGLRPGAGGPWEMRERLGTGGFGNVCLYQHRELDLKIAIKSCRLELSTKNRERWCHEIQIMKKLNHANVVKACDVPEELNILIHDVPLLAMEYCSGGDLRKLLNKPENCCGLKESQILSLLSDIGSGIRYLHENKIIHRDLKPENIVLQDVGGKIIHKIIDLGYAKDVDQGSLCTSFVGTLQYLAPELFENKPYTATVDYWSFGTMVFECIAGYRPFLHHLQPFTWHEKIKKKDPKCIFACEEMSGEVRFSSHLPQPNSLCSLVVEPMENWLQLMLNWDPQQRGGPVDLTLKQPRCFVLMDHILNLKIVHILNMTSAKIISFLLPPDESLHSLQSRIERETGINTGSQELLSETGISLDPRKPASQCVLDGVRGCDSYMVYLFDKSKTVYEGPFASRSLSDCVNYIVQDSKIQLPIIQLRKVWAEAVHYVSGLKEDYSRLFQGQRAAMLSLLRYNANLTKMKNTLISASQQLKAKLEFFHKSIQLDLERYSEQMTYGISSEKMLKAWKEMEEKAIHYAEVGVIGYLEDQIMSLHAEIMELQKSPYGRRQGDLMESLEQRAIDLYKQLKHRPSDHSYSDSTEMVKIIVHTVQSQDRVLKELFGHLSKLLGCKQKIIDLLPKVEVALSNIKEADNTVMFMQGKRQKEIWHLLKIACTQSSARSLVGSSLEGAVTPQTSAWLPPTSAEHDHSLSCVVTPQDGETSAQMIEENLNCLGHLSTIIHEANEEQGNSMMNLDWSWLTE

[6] = biological target: Glycogen synthase kinase-3 beta (Homo sapiens, UniProt P49841); test: Inhibition of GSK3beta (unknown origin)
[7] = biological target: Phosphatidylinositol 4,5-bisphosphate 3-kinase catalytic subunit gamma isoform (Homo sapiens, UniProt P48736); test: Inhibition of PI3Kgamma (unknown origin)
Phosphatidylinositol 4,5-bisphosphate 3-kinase catalytic subunit gamma isoform, sequence (P48736 whole entry, canonical isoform): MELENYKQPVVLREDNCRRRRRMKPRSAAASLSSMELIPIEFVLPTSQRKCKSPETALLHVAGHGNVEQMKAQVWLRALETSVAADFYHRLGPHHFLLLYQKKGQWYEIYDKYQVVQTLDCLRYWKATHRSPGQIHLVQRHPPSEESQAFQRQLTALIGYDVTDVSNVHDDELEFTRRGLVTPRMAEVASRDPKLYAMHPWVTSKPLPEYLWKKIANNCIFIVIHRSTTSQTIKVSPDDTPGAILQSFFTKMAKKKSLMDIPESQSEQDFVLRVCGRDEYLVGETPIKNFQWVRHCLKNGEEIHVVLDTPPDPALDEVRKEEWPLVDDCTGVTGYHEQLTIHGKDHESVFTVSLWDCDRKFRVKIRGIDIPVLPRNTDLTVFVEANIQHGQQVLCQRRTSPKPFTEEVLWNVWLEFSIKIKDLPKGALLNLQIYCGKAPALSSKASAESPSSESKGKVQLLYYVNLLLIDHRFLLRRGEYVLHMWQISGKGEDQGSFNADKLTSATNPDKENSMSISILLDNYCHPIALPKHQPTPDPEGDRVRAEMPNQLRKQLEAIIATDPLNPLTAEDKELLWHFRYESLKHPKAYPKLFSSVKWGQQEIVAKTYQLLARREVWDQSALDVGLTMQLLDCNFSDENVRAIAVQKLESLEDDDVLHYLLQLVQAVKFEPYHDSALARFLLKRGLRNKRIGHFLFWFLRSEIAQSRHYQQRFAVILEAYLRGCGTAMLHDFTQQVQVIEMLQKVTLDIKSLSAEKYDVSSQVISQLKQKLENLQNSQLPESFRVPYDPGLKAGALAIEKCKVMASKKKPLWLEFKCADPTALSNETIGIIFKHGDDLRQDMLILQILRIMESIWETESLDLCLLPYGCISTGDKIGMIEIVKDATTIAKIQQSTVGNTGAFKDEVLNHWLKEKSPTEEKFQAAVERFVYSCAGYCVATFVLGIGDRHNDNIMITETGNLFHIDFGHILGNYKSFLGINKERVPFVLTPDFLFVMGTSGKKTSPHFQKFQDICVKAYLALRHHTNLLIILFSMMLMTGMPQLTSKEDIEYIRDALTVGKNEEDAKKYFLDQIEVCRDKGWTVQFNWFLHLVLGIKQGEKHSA

Insulin receptor, sequence (P06213 28-758 limits assumed): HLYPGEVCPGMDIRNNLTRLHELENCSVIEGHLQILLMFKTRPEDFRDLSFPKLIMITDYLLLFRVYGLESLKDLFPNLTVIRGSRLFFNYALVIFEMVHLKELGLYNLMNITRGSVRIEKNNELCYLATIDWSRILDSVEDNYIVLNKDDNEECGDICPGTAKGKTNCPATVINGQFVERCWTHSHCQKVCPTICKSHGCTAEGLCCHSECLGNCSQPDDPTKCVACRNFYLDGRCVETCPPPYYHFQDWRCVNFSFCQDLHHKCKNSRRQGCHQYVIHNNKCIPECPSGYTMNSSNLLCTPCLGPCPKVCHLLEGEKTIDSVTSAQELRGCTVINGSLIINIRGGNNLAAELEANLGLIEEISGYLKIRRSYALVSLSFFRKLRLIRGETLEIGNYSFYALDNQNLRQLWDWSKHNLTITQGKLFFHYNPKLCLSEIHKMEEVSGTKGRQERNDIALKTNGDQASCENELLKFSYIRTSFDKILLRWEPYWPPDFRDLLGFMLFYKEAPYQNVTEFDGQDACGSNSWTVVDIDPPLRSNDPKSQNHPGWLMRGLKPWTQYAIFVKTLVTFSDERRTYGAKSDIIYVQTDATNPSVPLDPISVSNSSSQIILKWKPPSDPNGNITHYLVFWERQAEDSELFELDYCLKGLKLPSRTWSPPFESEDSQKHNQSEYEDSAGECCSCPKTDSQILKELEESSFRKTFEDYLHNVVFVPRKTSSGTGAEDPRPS
Insulin receptor, sequence (P06213 763-1382 limits assumed): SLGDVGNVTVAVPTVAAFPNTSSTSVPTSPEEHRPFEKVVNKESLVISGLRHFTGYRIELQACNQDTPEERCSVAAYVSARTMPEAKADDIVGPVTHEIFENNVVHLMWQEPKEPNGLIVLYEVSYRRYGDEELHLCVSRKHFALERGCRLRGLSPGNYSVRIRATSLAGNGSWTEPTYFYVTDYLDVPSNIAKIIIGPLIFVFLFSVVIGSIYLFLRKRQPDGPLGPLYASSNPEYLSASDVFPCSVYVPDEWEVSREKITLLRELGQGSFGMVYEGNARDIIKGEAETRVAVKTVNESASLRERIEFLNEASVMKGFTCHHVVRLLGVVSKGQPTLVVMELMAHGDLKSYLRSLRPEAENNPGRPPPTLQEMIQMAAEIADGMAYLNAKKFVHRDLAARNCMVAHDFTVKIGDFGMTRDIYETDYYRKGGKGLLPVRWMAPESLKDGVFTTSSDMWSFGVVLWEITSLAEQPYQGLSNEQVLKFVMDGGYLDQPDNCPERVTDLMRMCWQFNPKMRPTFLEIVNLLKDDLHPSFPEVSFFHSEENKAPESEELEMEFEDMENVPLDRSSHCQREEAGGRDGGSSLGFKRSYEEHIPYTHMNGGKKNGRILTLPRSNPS
Calcium/calmodulin-dependent protein kinase kinase 2 (Homo sapiens, UniProt Q96RR4), sequence (Q96RR4 whole entry): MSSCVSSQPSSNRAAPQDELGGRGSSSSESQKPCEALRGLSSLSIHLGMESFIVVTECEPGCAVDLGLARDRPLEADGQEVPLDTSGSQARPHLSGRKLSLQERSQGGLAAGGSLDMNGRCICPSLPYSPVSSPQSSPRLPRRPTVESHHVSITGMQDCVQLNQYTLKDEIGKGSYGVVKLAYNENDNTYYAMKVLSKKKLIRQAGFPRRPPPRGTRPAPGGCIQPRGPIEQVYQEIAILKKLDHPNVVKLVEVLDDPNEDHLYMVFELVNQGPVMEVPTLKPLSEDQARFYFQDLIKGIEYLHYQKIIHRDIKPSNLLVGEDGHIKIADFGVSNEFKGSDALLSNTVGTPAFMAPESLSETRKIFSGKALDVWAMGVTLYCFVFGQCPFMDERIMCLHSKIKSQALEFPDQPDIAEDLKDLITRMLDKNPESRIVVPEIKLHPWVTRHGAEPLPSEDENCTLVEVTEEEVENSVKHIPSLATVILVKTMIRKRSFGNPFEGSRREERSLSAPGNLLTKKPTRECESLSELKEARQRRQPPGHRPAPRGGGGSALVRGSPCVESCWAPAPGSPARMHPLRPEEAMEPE
Mitogen-activated protein kinase 8, sequence (P45983 whole entry): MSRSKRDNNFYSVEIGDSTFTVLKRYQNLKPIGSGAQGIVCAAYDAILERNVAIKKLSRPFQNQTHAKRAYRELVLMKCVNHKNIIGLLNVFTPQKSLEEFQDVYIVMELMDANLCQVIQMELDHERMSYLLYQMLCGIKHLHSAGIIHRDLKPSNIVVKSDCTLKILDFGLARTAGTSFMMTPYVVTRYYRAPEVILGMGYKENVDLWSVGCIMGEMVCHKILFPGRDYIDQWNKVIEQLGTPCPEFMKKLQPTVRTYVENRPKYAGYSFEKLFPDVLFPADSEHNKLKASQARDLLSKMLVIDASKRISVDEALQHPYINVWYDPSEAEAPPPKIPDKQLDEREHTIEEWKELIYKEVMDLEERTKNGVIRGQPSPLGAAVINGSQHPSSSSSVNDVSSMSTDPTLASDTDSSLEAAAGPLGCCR
Glycogen synthase kinase-3 beta, sequence (P49841 whole entry, canonical isoform): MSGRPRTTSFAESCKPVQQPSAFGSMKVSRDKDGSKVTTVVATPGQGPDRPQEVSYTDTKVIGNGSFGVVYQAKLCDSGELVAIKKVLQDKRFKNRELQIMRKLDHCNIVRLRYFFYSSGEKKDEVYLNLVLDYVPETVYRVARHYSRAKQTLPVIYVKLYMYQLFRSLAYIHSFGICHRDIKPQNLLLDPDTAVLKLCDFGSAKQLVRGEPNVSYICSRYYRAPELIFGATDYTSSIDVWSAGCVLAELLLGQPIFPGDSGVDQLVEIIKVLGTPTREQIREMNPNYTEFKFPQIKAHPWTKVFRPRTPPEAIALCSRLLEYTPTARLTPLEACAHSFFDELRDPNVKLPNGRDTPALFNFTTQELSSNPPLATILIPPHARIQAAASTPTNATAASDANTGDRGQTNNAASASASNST
Calcium/calmodulin-dependent protein kinase kinase 2 (Mus musculus, UniProt Q8C078), sequence (Q8C078 whole entry): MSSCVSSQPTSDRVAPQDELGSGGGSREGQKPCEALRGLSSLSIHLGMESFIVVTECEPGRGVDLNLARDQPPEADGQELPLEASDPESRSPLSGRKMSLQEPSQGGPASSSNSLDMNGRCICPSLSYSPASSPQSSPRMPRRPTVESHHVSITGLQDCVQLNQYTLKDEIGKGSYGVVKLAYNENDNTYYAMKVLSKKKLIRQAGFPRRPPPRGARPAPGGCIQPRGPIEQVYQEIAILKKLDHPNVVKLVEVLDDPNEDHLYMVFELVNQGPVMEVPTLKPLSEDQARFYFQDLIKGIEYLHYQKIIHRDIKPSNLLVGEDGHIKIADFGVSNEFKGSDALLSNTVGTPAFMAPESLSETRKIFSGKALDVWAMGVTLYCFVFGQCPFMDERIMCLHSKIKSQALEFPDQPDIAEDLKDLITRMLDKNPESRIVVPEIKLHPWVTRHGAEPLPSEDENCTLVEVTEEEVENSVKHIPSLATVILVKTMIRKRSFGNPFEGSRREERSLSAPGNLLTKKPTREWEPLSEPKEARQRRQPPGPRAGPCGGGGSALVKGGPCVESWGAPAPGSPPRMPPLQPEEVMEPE

| solubility at 1 h [1] [µM] | IC50 [2] [µM] | IC50 [3] [µM] | IC50 (Insulin receptor) [µM] | IC50 [4] [µM] | IC50 [5] [µM] | IC50 [6] [µM] | IC50 [7] [µM] | SMILES |
| --- | --- | --- | --- | --- | --- | --- | --- | --- |
| 150 (≈ 57.4 µg/mL) | 1.26 |  |  |  |  |  |  | O=C(O)c1ccc(-c2c[nH]c3ncc(-c4ccccc4)cc23)cc1C1CCCC1 [GSK-650394] |
| > 205 |  | 1.26 to 10 |  |  |  |  |  | NC(=O)c1ccc2c(-c3ccc(C(=O)O)c(C4CCCC4)c3)c[nH]c2n1 |
| 157 (≈ 58.2 µg/mL) | 0.158 | 0.00316 to 0.0251 | 0.316 | 0.0794 | 0.0794 |  |  | CN(C)Cc1ccc(-c2cc3c(-c4ccc(C(N)=O)cc4)ccnc3[nH]2)cc1 |
| 333 (≈ 123 µg/mL) |  | 0.00501 to 0.0251 |  |  |  |  |  | CC(C)Cc1cc(-c2c[nH]c3ncc(-c4ccccc4)cc23)ccc1C(=O)O |
| 100 (≈ 32.8 µg/mL) |  |  |  |  |  |  |  | Cc1cc(-c2c[nH]c3ncc(-c4ccccc4)cc23)ccc1C(=O)O |
| 12 (≈ 5.39 µg/mL) |  |  |  |  |  |  |  | NC(=O)c1ccc(-c2c[nH]c3ncc(-c4ccccc4C(F)(F)F)cc23)cc1C1CCCC1 |
| 6 (≈ 2.38 µg/mL) | 3.98 |  |  |  |  |  |  | NC(=O)c1ccc(-c2c[nH]c3ncc(-c4ccccc4O)cc23)cc1C1CCCC1 |
| 11 (≈ 5.02 µg/mL) | 0.158 | 0.00158 | 1.26 | 0.2 | 0.126 |  |  | Cc1cc(OCCN2CCOCC2)ccc1-c1cc2c(-c3ccc(C(N)=O)cc3)ccnc2[nH]1 |
| 2 (≈ 0.853 µg/mL) | 0.0316 | 0.00158 to 0.0158 | > 10 | 6.31 | 3.16 |  |  | Cc1ccc(CN2CCOCC2)cc1-c1cc2c(-c3ccc(C(N)=O)cc3)ccnc2[nH]1 |
| 10 (≈ 3.62 µg/mL) | > 10 | 0.0631 to 1.58 |  | 1.58 |  | > 25.1 | 2.51 | COc1ccccc1Nc1nccc(-c2ccc(C(N)=O)c(C(C)C)c2)n1 |
| 5 (≈ 1.64 µg/mL) |  | 1.26 |  |  |  |  |  | COC(=O)c1ccc(-c2c[nH]c3ncc(-c4ccccc4)cc23)cc1 |
| < 1 | > 10 | 0.1 to 1.26 |  | 2 |  | > 25.1 | > 10 | COc1ccccc1Nc1nccc(-c2ccc(C(N)=O)cc2)n1 |

The next lines start with the molecule.

| SMILES | solubility at 1 h [1] [µM] | IC50 [2] [µM] | IC50 [3] [µM] | IC50 (Insulin receptor) [µM] | IC50 [4] [µM] | IC50 [5] [µM] | IC50 [6] [µM] | IC50 [7] [µM] |
| --- | --- | --- | --- | --- | --- | --- | --- | --- |
| N#Cc1ccc2c(-c3ccc(C(=O)O)c(C4CCCC4)c3)c[nH]c2n1 | 155 (≈ 51.4 µg/mL) | 6.31 |  |  |  |  |  |  |
| c1ccc(-c2cnc3[nH]cc(-c4ccc(-c5nn[nH]n5)cc4)c3c2)cc1 | 276 (≈ 93.4 µg/mL) |  |  |  |  |  |  |  |
| CS(=O)(=O)Nc1ccc(-c2cc3c(-c4ccc(C(N)=O)cc4)ccnc3[nH]2)cc1 | 5 (≈ 2.03 µg/mL) | 0.316 | 0.002 to 0.0126 | 0.316 | 0.0631 | 0.0316 |  |  |
| O=C(O)c1ccc(-c2c[nH]c3ncc(-c4ccccc4)cc23)cc1 | 82 (≈ 25.8 µg/mL) |  | 0.2 |  |  |  |  |  |
| CN(C)CCCNC(=O)c1ccc(-c2cc3c(-c4ccc(C(N)=O)cc4)ccnc3[nH]2)cc1 | 29 (≈ 12.8 µg/mL) | > 10 | 0.00158 to 0.0126 | 0.158 | 0.126 | 0.0794 |  |  |
| CCc1cc(-c2c[nH]c3ncc(-c4ccccc4)cc23)ccc1C(=O)O | 178 (≈ 60.9 µg/mL) |  | 0.02 |  |  |  |  |  |
| COc1ccc(-c2ccccc2)cc1Nc1nccc(-c2ccc(C(N)=O)cc2)n1 | 7 (≈ 2.78 µg/mL) | > 10 | 0.0126 to 0.251 |  | > 10 |  | > 25.1 | 7.94 |
| Cc1ccc(CN2CCOCC2)cc1-c1cc2c(-c3ccc(C(N)=O)c(C(C)C)c3)ccnc2[nH]1 | 1 (≈ 0.469 µg/mL) | 0.2 | 0.00158 to 0.02 | > 10 | 0.631 | 0.158 |  |  |
| COc1ccccc1Nc1ncc(F)c(-c2ccc(C(N)=O)c(C(C)C)c2)n1 | 11 (≈ 4.18 µg/mL) | 3.16 | 0.0398 to 0.316 |  | 3.16 |  | 7.94 | > 10 |
| Cc1c(CN2CCOCC2)cccc1-c1cc2c(-c3ccc(C(N)=O)cc3)ccnc2[nH]1 | 18 (≈ 7.68 µg/mL) | 0.2 | 0.00158 to 0.0126 | 1.26 | 0.316 | 0.1 |  |  |
| CN(C)CCCNC(=O)c1cccc(-c2cc3c(-c4ccc(C(N)=O)cc4)ccnc3[nH]2)c1 |  | 3.98 | 0.00251 to 0.0126 | 3.16 | 0.631 | 0.126 |  |  |
| O=C(O)c1ccc(-c2c[nH]c3ncc(-c4ccccc4Oc4ccccc4)cc23)cc1 | 24 (≈ 9.75 µg/mL) |  |  |  |  |  |  |  |
